Measurements gathered from unrelated publications.
Lines come from different studies, so protocols differ.
Effect on: enzyme activity
Action: inhibitor
KIT: Mast/stem cell growth factor receptor Kit (KIT, Homo sapiens, UniProt P10721)

Compound | target | method | tested at | inhibition [%]
O=C(CSc1nc2nccnc2c(=O)n1CCc1ccccc1)Nc1nccs1 | Mast/stem cell growth factor receptor Kit (KIT, Homo sapiens, UniProt P10721, T670I/V559D) |  | 10 µM | 1
COc1cc2ncnc(Nc3ccc(Oc4ccccc4)c(C)c3C)c2cc1OC | KIT |  | 1 µM | 8
COc1cc(-c2cc(-c3ccc(N4CCNCC4)cc3)cnc2N)cc(OC)c1OC | Mast/stem cell growth factor receptor Kit (KIT, Homo sapiens, UniProt P10721, V560G) |  | 1 µM | 5
CC/C(=N\NC(=O)NCc1cccc(O)c1)c1ccc(O)c(C)c1O | Mast/stem cell growth factor receptor Kit (KIT, Homo sapiens, UniProt P10721, V654A) |  | 0.1 µM | -0.5
CN1CC(Oc2cnc(C#N)cc2-c2ccn3nc(NC(=O)C4CC4)cc3c2)C1 | KIT |  | 1 µM | 4
CN(C)C1CCN(CC#Cc2nn(C3CCCC3)c3nc(NCc4ccccc4)ncc23)C1 (stereo not shown) | KIT | FRET | 0.1 µM | 1
COc1cc2ncnc(Nc3ccc(Oc4ccccc4)cc3C)c2cc1OC | KIT |  | 1 µM | -1
CS(=O)(=O)Nc1cccc(-c2csc(NC(=O)CSc3nc4nccnc4c(=O)n3CCc3ccccc3)n2)c1 | KIT |  | 10 µM | -5
CCCS(=O)(=O)Nc1ccc(F)c(C(=O)c2c[nH]c3ncc(-c4ccc(Cl)cc4)cc23)c1F | KIT |  | 1 µM | < 20
CCOc1cc(-c2nncn2C)ccc1Nc1ncc2cc(C)nc(NCC(C)(C)C)c2n1 | KIT | FRET | 1 µM | < 15
